Active and inactive are the calls of the source. The calls are words filed in the database; no cut-off is given here.
Tests used:
[1] = molecular target: T1, Lanosterol synthase (Homo sapiens) (UniProt P48449); assay: Inhibition of 2,3-oxidosqualene-lanosterol cyclase at 200 nM
T1 sequence (whole entry): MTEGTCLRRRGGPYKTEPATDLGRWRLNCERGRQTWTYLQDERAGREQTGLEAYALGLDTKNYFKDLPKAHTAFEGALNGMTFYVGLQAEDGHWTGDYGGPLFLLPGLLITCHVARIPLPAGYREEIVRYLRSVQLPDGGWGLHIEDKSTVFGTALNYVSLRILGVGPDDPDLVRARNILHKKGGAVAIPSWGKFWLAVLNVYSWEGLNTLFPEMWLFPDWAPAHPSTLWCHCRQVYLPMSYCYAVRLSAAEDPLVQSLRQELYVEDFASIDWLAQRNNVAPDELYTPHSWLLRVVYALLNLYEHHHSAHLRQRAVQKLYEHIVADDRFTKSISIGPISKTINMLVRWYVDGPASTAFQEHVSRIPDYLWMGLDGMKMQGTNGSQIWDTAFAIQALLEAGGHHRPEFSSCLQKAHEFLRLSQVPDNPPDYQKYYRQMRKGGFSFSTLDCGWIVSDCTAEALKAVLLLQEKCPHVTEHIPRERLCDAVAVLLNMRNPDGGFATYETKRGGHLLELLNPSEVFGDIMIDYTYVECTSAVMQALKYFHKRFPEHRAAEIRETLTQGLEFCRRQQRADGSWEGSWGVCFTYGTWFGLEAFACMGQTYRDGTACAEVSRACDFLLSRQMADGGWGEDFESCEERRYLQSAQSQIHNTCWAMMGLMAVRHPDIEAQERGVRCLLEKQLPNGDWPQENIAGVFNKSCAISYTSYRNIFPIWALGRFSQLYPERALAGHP
How it was run: (§1)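 HepG2 cells were incubated 24 h with compound in BME with 10% fetal calf serum, then labelled with [14C]mevalonate (7.4 kBq). Lipids were extracted with heptane/isopropanol and separated by TLC. [14C]cholesterol, MES and DES were identified against standards and quantified by phosphorimaging, scoring cholesterol synthesis inhibition together with MES/DES formation.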

Lanosterol synthase = molecular target: T2, Lanosterol synthase (Homo sapiens, UniProt P48449); assay: Inhibition of 2,3-oxidosqualene-lanosterol cyclase; how it was run: as §1
T2 sequence (P48449 whole entry): T1 sequence (whole entry)

[2] = Metabolic stability in rat liver microsomes assessed as intrinsic clearance […]; format: ADME, Microsome
Rattus norvegicus [3] = assay: Inhibition of neosynthetized cholesterol synthesis in OFA rat liver at 2 mg/kg, po after 3 hrs; format: functional
How it was run: (§2)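 Male OFA rats dosed orally at 2 mg/kg. Sterol synthesis was labelled by ip [14C]mevalonate (370 kBq) for the final hour, giving 3 h or 8 h total exposure. Lens and liver lipids were extracted with isopropanol, separated by TLC, and cholesterol and MES radioactivity quantified by phosphorimaging. Cholesterol inhibition is relative to vehicle-treated rats, and MES as % of BIBB 515-treated rats (100%).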

Rattus norvegicus [4] = assay: Induction of neosynthetized 2,3 mono-epoxysqualene synthesis in OFA rat liver at 2 mg/kg, po after 3 hrs relative to BIBB 515; format: functional; how it was run: as §2
Rattus norvegicus [5] = assay: Inhibition of neosynthetized cholesterol synthesis in OFA rat lens at 2 mg/kg, po after 3 hrs; format: functional; settings: Lens of camera-type eye; how it was run: as §2
Rattus norvegicus [6] = assay: Induction of neosynthetized 2,3 mono-epoxysqualene synthesis in OFA rat lens at 2 mg/kg, po after 3 hrs relative to BIBB 515; format: functional, Lens of camera-type eye; how it was run: as §2
Rattus norvegicus [7] = assay: Inhibition of neosynthetized cholesterol synthesis in OFA rat liver at 2 mg/kg, po after 8 hrs; format: functional; how it was run: as §2
Rattus norvegicus [8] = assay: Induction of neosynthetized 2,3 mono-epoxysqualene synthesis in OFA rat liver at 2 mg/kg, po after 8 hrs relative to BIBB 515; format: functional; how it was run: as §2
Rattus norvegicus [9] = assay: Inhibition of neosynthetized cholesterol synthesis in OFA rat lens at 2 mg/kg, po after 8 hrs; format: functional; settings: Lens of camera-type eye; how it was run: as §2
Rattus norvegicus [10] = assay: Induction of neosynthetized 2,3 mono-epoxysqualene synthesis in OFA rat lens at 2 mg/kg, po after 8 hrs relative to BIBB 515; format: functional, Lens of camera-type eye; how it was run: as §2
[11] = AUC (0 to 6 hrs) in OFA rat at 1 mg/kg, iv; format: ADME, organism-based; set-up: time < 6 hr, dose 1 mg/kg, route intravenous; settings: plasma
How it was run: (§3)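 OFA rats (n = 10) dosed 1 mg/kg by iv bolus via penis vein in 10% DMA/90% PEG200. Plasma and tissue homogenates in borate buffer 0.1 M pH 11.5 were extracted with ethyl ether and analysed by LC. Plasma AUC was computed over 0–6 h.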

[12] = Biodistribution in OFA rat liver at 1 mg/kg, iv after 2 hrs; format: ADME, organism-based; set-up: dose 1 mg/kg, route intravenous; settings: read-out: Drug uptake; how it was run: as §3
[13] = Biodistribution in OFA rat liver at 1 mg/kg, iv after 6 hrs; format: ADME, organism-based; set-up: dose 1 mg/kg, route intravenous; settings: read-out: Drug uptake; how it was run: as §3
[14] = Biodistribution in OFA rat eyes at 1 mg/kg, iv after 2 hrs; format: ADME, organism-based; set-up: dose 1 mg/kg, route intravenous; settings: eye, read-out: Drug uptake; how it was run: as §3
[15] = Biodistribution in OFA rat eyes at 1 mg/kg, iv after 6 hrs; format: ADME, organism-based; set-up: dose 1 mg/kg, route intravenous; settings: eye, read-out: Drug uptake; how it was run: as §3
Rattus norvegicus [16] = assay: Ocular toxicity in Sprague-Dawley rat assessed as opacification of anterior lens at 30 mg/kg, po administered once daily for 21 days; format: organism-based, Lens of camera-type eye; set-up: dose 30 mg/kg, route oral; settings: in vivo, 504 h
How it was run: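 Sprague–Dawley rats (male and female, n = 3) were dosed orally once daily for 21 days. Anterior lens opacification was scored from 0 to 6 (4 marked, 5 very marked, 6 severe), with histological examination of the eye.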

Rattus norvegicus [17] = assay: Inhibition of 2,3-oxidosqualene-lanosterol cyclase in male Sprague-Dawley rat assessed as 2,3 mono-epoxysqualene appearance in liver at 2 mg/kg, po administered once daily for 21 days; format: functional, organism-based; set-up: dose 2 mg/kg
How it was run: (§4)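 Sprague–Dawley rats (3 per sex) were dosed orally once daily for 21 days. On day 21, 3 h after the last dose, rats were sacrificed and hepatic lipids extracted and separated by TLC. MES was visualised with 5% phosphomolybdic acid in isopropanol, and MES mass quantified by densitometry.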

Rattus norvegicus [18] = assay: Inhibition of 2,3-oxidosqualene-lanosterol cyclase in female Sprague-Dawley rat assessed as 2,3 mono-epoxysqualene appearance in liver at 2 mg/kg, po administered once daily for 21 days; format: functional, organism-based; set-up: dose 2 mg/kg; how it was run: as §4
Rattus norvegicus [19] = assay: Inhibition of 2,3-oxidosqualene-lanosterol cyclase in male Sprague-Dawley rat assessed as 2,3 mono-epoxysqualene appearance in liver at 10 mg/kg, po administered once daily for 21 days; format: functional, organism-based; set-up: dose 10 mg/kg; how it was run: as §4
Rattus norvegicus [20] = assay: Inhibition of 2,3-oxidosqualene-lanosterol cyclase in female Sprague-Dawley rat assessed as 2,3 mono-epoxysqualene appearance in liver at 10 mg/kg, po administered once daily for 21 days; format: functional, organism-based; set-up: dose 10 mg/kg; how it was run: as §4
Rattus norvegicus [21] = assay: Inhibition of 2,3-oxidosqualene-lanosterol cyclase in male Sprague-Dawley rat assessed as 2,3 mono-epoxysqualene appearance in liver at 30 mg/kg, po administered once daily for 21 days; format: functional, organism-based; set-up: dose 30 mg/kg; how it was run: as §4
Rattus norvegicus [22] = assay: Inhibition of 2,3-oxidosqualene-lanosterol cyclase in female Sprague-Dawley rat assessed as 2,3 mono-epoxysqualene appearance in liver at 30 mg/kg, po administered once daily for 21 days; format: functional, organism-based; set-up: dose 30 mg/kg; how it was run: as §4

| Activity [1] | IC50 (Lanosterol synthase) | CLint scaled [2] | Compound | inhibition in vivo at 2 mg/kg (Rattus norvegicus [3]) | Activity (Rattus norvegicus [4]) | other results |
| --- | --- | --- | --- | --- | --- | --- |
| – | 6 nM | 5.4 mL/min/g | CN1CCN(c2ccc(CN3CCN(S(=O)(=O)c4ccc(Cl)cc4)CC3)cc2)CC1 | 75% | 111% | inhibition in vivo at 2 mg/kg (Rattus norvegicus [5]): 67%; Activity (Rattus norvegicus [6]): 162%; inhibition in vivo at 2 mg/kg (Rattus norvegicus [7]): 62%; Activity (Rattus norvegicus [8]): 232%; inhibition in vivo at 2 mg/kg (Rattus norvegicus [9]): 67%; Activity (Rattus norvegicus [10]): 29%; AUC(0-t) at 6 h [11]: 97 ng·h/mL; concentration at 2 h [12]: 6600 ng/g; concentration at 6 h [13]: 3270 ng/g; concentration at 2 h [14]: 278 ng/g; concentration at 6 h [15]: 123 ng/g; Activity (Rattus norvegicus [16]): Toxic; Activity (Rattus norvegicus [17]): Toxic; Activity (Rattus norvegicus [18]): Toxic; Activity (Rattus norvegicus [19]): Toxic; Activity (Rattus norvegicus [20]): Toxic; Activity (Rattus norvegicus [21]): Toxic; Activity (Rattus norvegicus [22]): Toxic |
| inactive | – | – | O=C(c1ccc(Cl)cc1)N1CCN(Cc2ccc(-n3cccn3)cc2)CC1 | – | – | – |
| inactive | – | – | Cc1nc(-c2ccc(CN3CCN(C(=O)c4ccc(Cl)cc4)CC3)cc2)no1 | – | – | – |
| inactive | – | – | O=C(c1ccc(Cl)cc1)N1CCN(Cc2ccc(-c3ccn[nH]3)cc2)CC1 | – | – | – |
| – | 2510 nM | – | COc1ccc(C(=O)N2CCN(Cc3ccc(-c4ccncc4)cc3)CC2)cc1 | – | – | – |
| – | 3 nM | 6 mL/min/g | O=C(c1ccc(Cl)cc1)N1CCN(Cc2ccc(-c3ccncc3)cc2)CC1 | 64% | 55% | – |

Continued, compound first:

| Compound | Activity [1] | IC50 (Lanosterol synthase) | CLint scaled [2] | inhibition in vivo at 2 mg/kg (Rattus norvegicus [3]) | Activity (Rattus norvegicus [4]) | other results |
| --- | --- | --- | --- | --- | --- | --- |
| CN(C)Cc1cccc(-c2ccc(CCNS(=O)(=O)c3ccc(C#N)cc3)cc2)c1 | inactive | – | – | – | – | – |
| Clc1ccc(CN2CCN(Cc3ccc(-c4ccncc4)cc3)CC2)cc1 | – | 316 nM | – | – | – | – |
| CN(C)Cc1ccc(-c2ccc(CCNS(=O)(=O)c3ccc(C#N)cc3)cc2)cc1 | – | 28 nM | 9.9 mL/min/g | 47% | 6% | – |
| O=S(=O)(NCCc1ccc(-c2ccc(CN3CCCC3)cc2)cc1)c1ccc(Cl)cc1 | – | 63 nM | – | – | – | – |
